Compound activity deposited in PubChem BioAssay by several laboratories.
NPY2 pot ag – NPY-Y2 potentiators or agonists, primary screen, cell-based. cells expressing NPY-Y2, potentiator/agonist read-out. activation, % at 3.6 µM. 220,000 compounds, 0.45% hits; in the data active = activation above about 27%;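 also: cells stimulated with NPY near EC25 plus isoproterenol at EC100; 0% = vehicle plus submaximal agonist and 100% = vehicle plus saturating agonist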
INS promoter inh – inhibitors of insulin promoter-driven GFP, primary screen, imaging, TRM-6 cells, eGFP reporter, cell count | reporter expression induced with tamoxifen | inhibition, % at 2 µM | 130,000 compounds, 0.9% hits;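 active = inhibition above the mean plus 3 SD, with well images judged a real hit on visual review, cut at about 60% in these data, passing the limit was not always enough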
RAM network inh – inhibitors of the yeast RAM network, primary screen, dse1pr::URA3 reporter, 5-FOA selection; inhibition, % at 50 µM; S. cerevisiae dse1pr::URA3 reporter, 5-FOA growth OD615, 2 d; analog-sensitive cbk1-as2 kinase mutant strain; 190,000 compounds, 1.8% hits;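 active = inhibition above a set limit, 3 SD over mean compound inhibition, cut at about 8.4% in these data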;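 also: 0% = DMSO-only wells with no growth and 100% = 10 µM 1-NA-PP1 full growth; inhibition rescues growth on 5-FOA so higher OD means more RAM inhibition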
NPY-Y1 antag – NPY-Y1 receptor antagonists, primary screen, cell-based | Neuropeptide Y receptor type 1 (Homo sapiens), P25929 | HEK293-CNG Y1 cells, membrane potential fluorescence; NPY at EC95, then isoproterenol | inhibition, % at 3.6 µM | 200,000 compounds, 1% hits | AID 1040, 2008;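 active = inhibition above the campaign mean inhibition of all tested compounds plus 3 SD, cut at about 20% in these data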;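 also: 0% = DMSO wells given NPY plus isoproterenol and 100% = isoproterenol alone without NPY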
Target sequence (P25929 whole entry, looked up): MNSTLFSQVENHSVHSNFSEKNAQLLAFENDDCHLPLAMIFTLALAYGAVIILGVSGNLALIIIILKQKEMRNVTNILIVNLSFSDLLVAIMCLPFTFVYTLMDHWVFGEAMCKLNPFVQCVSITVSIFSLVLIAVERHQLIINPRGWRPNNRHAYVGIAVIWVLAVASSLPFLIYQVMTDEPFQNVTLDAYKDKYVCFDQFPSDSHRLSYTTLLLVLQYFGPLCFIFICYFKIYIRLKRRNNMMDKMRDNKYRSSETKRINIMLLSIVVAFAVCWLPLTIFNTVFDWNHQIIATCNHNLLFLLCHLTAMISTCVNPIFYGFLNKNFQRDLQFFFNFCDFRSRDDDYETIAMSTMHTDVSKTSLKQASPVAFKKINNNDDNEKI
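Material: HEK293 cells with Y1 receptor plus CNG channel; times: compound incubation 1 h at room temperature, readout 45 min post-stimulation; signal: fluorescence, membrane potential probe; read-out basis: fluorescence ratio normalized to % inhibition between controls; benchmarks: full-block control isoproterenol-only wells, zero-block control NPY plus isoproterenol wells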
NPY-Y1 PAM-ag – NPY-Y1 receptor potentiators or agonists, primary screen, cell-based. Neuropeptide Y receptor type 1 (Homo sapiens), P25929. NPY-Y1 expressing cells, potentiator/agonist activation. activation, % at 3.6 µM. 220,000 compounds, 0.37% hits. AID 1304, 2008; in the data active = activation above about 33%, passing the limit was not always enough;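 also: cells stimulated with NPY at EC10 then isoproterenol at EC100; 0% = low agonist plus stimulus and 100% = saturating agonist plus stimulus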
NPY Y2 blocker – NPY-Y2 receptor antagonists, primary screen, cell-based | 140,000 compounds, 0.99% hits | inhibition, % at 2.7 µM | NPY-Y2 expressing cells, antagonist mode | AID 793, 2007; in the data active = inhibition above about 17%;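 also: 0% = vehicle with agonist challenge and 100% = reference antagonist with challenge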
* hit, by the source's call; i = inactive; / = no result shown. The list is not random: actives were taken first. Their share in the collection is about 3.8%.

SMILES | NPY2 pot ag | INS promoter inh | RAM network inh | NPY-Y1 antag | NPY-Y1 PAM-ag | NPY Y2 blocker
Cc1ccc(C(=O)N/C(=C/c2cccs2)C(=O)NCCCn2ccnc2)cc1 | 3 | 0 | 0 | 2 | -6 | 0
CCOc1ccccc1C1C(C#N)=C(N)Oc2cc(N)ccc21 (centres undefined) | 49* | 11 | -1 | -4 | 113* | 2
CC(=O)N1CCC2(CC1)C/C(=N\NC(=S)Nc1ccc(C)cc1)c1cc(O)ccc1O2 | -12 | / | 1 | -6 | -14 | /
O=C(CN1C(=O)S/C(=C/C=C/c2ccccc2)C1=O)Nc1ccc(C(=O)O)cc1 | -4 | i | 1 | 7 | -2 | /
Cc1nnc(SCC(=O)c2ccc(Cl)cc2)s1 | 0 | 71* | 0 | 0 | 23 | /
COc1ccc2nc(NC(=O)C3CCN(S(=O)(=O)c4cccc5nsnc45)CC3)sc2c1 | 29 | -67 | 7 | -8 | 47* | -2
CN(C)CCNC(=O)CNC(=S)N(Cc1ccccc1)Cc1ccccc1F | 1 | -26 | -1 | 3 | 7 | /
O=C(Nc1ccccc1)c1sccc1Oc1ccc([N+](=O)[O-])cc1F | 1 | -20 | 5 | 6 | -3 | /
COc1ccc(C(=O)c2coc3ccc(O)c(CN4CCCCC4)c23)cc1 | -34 | / | 1 | 20* | -87 | 25*
COC(=O)C1C(c2ccccc2)C(C(=O)OCc2ccco2)C1c1ccccc1 (centres undefined) | -16 | -6 | 8.5* | 37* | -70 | 37*
COc1ccc(/C=N/NC(=O)c2nc(-c3ccccc3)cc(-c3ccccc3)n2)cc1O | -29 | 34 | 4 | 9 | -19 | 11
c1ccc(Cn2nc(-c3ccccc3)nc2-c2ccccc2)cc1 | -7 | 17 | 2 | 19 | 0 | 7
COc1ccccc1/C=C/C(=O)c1ccc(Cl)cc1 | -16 | / | 0 | 14 | -3 | 5
CCC(=NC(C)c1ccccc1)c1c(O)n(C)c(=O)n(C)c1=O (centres undefined) | -11 | 81* | 1 | 12 | -27 | 1
CSCCC(NC(=O)c1ccc(Cl)cc1)C(=O)OCC(=O)Nc1cc(Cl)ccc1C#N (centres undefined) | 2 | 14 | 8.7* | 0 | 5 | 1
N=c1c(C(=O)NCc2ccco2)cc2c(=O)n3ccccc3nc2n1Cc1ccc(Cl)cc1 | -25 | 0 | 1 | 36* | 10 | 25*
CC1(C)[C@H]2CC[C@]1(C)[C@@H](OC(=O)C[N+]1(C)CCOCC1)C2 | 17 | / | / | / | 17 | /
CN(Cc1cccc(-n2cccn2)c1)C(=O)CCc1nnc(C2CCCCC2)o1 | -10 | / | 0 | 13 | 1 | /
Cn1nc(C(F)(F)F)c(/C=N/OCc2c(Cl)cccc2Cl)c1Cl | -6 | 4 | 0 | 13 | -10 | 12
Cc1ccc(C(=O)Nn2cnnc2)cc1[N+](=O)[O-] | -15 | -233 | / | -1 | 8 | 18*
Cc1ccc(S(=O)(=O)Oc2ccccc2/C=N/NC(N)=S)cc1 | -4 | -103 | 9.1* | 7 | -7 | 7
CC(=O)c1c(C)[nH]c(C(=O)OCc2ccccc2)c1C | 13 | -79 | 4 | -5 | 21 | -3
COc1cccc(/C=C/C(=O)OCC(=O)Nc2ccc(S(=O)(=O)N3CCCC3)cc2)c1 | -13 | -14 | 9.8* | 9 | -35 | 9
CC1CCCCC1NC(=O)CCCn1c(=S)[nH]c2ccccc2c1=O (centres undefined) | -10 | -7 | 4 | 0 | 3 | /
CCOC(=O)C1CCCN(c2c(N3CCN(c4ccccn4)CC3)c(=O)c2=O)C1 (centres undefined) | 9 | 86* | 0 | -1 | -8 | 0
SMILES | NPY2 pot ag | INS promoter inh | RAM network inh | NPY-Y1 antag | NPY-Y1 PAM-ag | NPY Y2 blocker
O=C(NC(Cc1ccc2c(c1)OCO2)C(=O)N1CCCC1C(=O)O)c1ccccc1 (centres undefined) | -2 | 87* | -1 | -4 | 2 | 2
Cc1ccnc2nc(C(=O)OCCOc3ccc(F)cc3)nn12 | -7 | -133 | -2 | -1 | -6 | /
Cc1ccc(CN2CCN(Cc3c(C)nn(-c4ccc(F)cc4)c3C)CC2CCO)o1 (centres undefined) | -16 | / | 0 | 0 | -17 | /
COc1ccccc1N1CCN(C(=O)c2ccc(CSc3ccccc3)cc2)CC1 | -5 | -2 | 9.8* | -2 | -3 | 4
COc1ccc(CCn2c(N)c(S(=O)(=O)c3cccs3)c3nc4ccccc4nc32)cc1OC | 19 | / | 8.4* | -11 | 20 | -1
CCCCCCCCn1c(N2CCN(c3cccc(Cl)c3)CC2)nc2c1c(=O)[nH]c(=O)n2C | 5 | -28 | 9.1* | -3 | -11 | 3
N#Cc1ccc2c(c1)nc1ccccn12 | 10 | 79* | 1 | 6 | 16 | /
O=C(CCCc1nc2ccccc2s1)N1CCN(S(=O)(=O)c2cccs2)CC1 | -11 | / | 8.8* | 9 | -9 | 4
COC(=O)CCCCC1SCC(NC(=O)c2ccccc2)C1OC(C)=O (centres undefined) | -1 | / | 9.2* | 6 | -3 | /
COc1ccc(OCC(O)CN2CCN(c3ccc(Cl)cc3)CC2)cc1 (centres undefined) | -7 | / | / | / | 16 | /
CCOC(=O)c1sc2nc(C)cc(C)c2c1N | -6 | 77* | 0 | 4 | -4 | 1
CCOC(=O)C1CCN(S(=O)(=O)c2ccc(-c3cc(C(F)(F)F)n(C)n3)s2)CC1 | -17 | / | / | / | -27 | /
O=C(O)C1=C[C@@H](c2ccc(Br)cc2)C[C@@H](OCc2ccc(CO)cc2)O1 | -11 | / | 1 | -4 | 15 | /
COc1ccc(C2CC(c3c(-c4ccccc4)c4cc(Cl)ccc4[nH]c3=O)=NN2C(=O)CCC(=O)O)cc1 (centres undefined) | -3 | / | 9.1* | 0 | 8 | /
COc1ccc(C(=N/O)/C(=N/O)c2ccc(OC)cc2)cc1 | 0 | 20 | 4 | -1 | -30 | 1
CN(CCO)c1cc(N2CCCCC2)c2nonc2c1[N+](=O)[O-] | -5 | -21 | 1 | 5 | 5 | /
COc1ccc(NS(=O)(=O)c2cc(NC(=O)CNC(=O)c3ccc(C)s3)ccc2Cl)cc1 | 3 | -9 | 10* | -1 | -14 | 1
Cc1ccccc1C(=O)N1CCN(c2ccc(NC(=O)c3ccco3)cc2Cl)CC1 | -13 | 85* | 1 | -5 | -8 | -2
COc1ccc(CN(C)CC(=O)Nc2cc(OC)c([N+](=O)[O-])cc2C)c(OC)c1 | 0 | 71* | 0 | 13 | -24 | 2
COc1ccc(C(C)=O)cc1COc1ccc(F)cc1 | 0 | / | 0 | 0 | -19 | /
O=C(O)CCN1C(=O)c2ccc(Oc3ccc4c(c3)C(=O)N(CCC(=O)O)C4=O)cc2C1=O | -8 | -8 | 10* | 2 | 0 | 0
Cc1c(Cl)ccc2c1NC(=O)[C@]21N[C@@H](Cc2ccccc2)[C@H]2C(=O)N(c3ccc(F)cc3)C(=O)[C@H]21 | 23 | -6 | 8.5* | -6 | 0 | 0
CC(=O)Nc1ccc(NC(=O)c2ccc(C)c(S(=O)(=O)Nc3cccc(C)c3)c2)cc1 | 1 | / | 8 | -4 | 1 | /
O=c1[nH]nc(N2CCOCC2)c(=O)[nH]1 | 9 | / | / | / | 4 | /
